Measurements of several laboratories.
Protocols differ between the studies behind these lines. Values after ≈ are worked out from the molar mass of the structure shown.
Organism: Plasmodium falciparum
Read-out: parasite growth

CCCC1CCN(c2cc3c(cc2F)c(=O)c(C(=O)OCC)cn3CC)CC1
EC50 (3D7; 72 h; blood stage): 0.03 µM

O=C(c1ccc(Nc2nccc(-c3ccc4ccccc4c3)n2)cc1)N1CCC(N2CCCC2)CC1
inhibition (SYBR Green; 3D7; 1 µM; blood stage): > 75%

CCN(CC)CCCC(C)Nc1ccnc2cc(Cl)ccc12 (stereo not shown)
IC50 (D6; 72 h; blood stage): 10 ng/mL (≈ 0.0313 µM)

CCCC1CCN(c2cc3c(cc2F)c(=O)c(-c2nc(C)no2)cn3CC)CC1
EC50 (3D7; 72 h; blood stage): 0.008 µM

Cc1ccc(Nc2ccnc3cc(-c4ccc(S(=O)(=O)N5CCN(C)CC5)cc4)ccc23)cc1Cl
EC50 (D6; drug-resistant strain, blood stage): 0.064 µM

CCn1cc(C(=O)O)c(=O)c2cc(F)c(N3CCC(C)CC3)cc21
EC50 (3D7; 72 h; blood stage): > 10 µM

CN1CCN(S(=O)(=O)c2ccc(-c3ccc4c(Nc5ccnnc5)ccnc4c3)cc2)CC1
EC50 (D6; drug-resistant strain, blood stage): 2.1 µM

Cc1ccc(-c2ccccc2C(=O)Nc2c(C)cccc2C(=O)O)cc1
inhibition (NF54; 2 µM; 48 h; gametocyte): 55%

COc1ccc(Nc2ccnc3cc(-c4ccc(S(=O)(=O)N5CCN(C)CC5)cc4)ccc23)cc1Cl
EC50 (D6; drug-resistant strain, blood stage): 0.012 µM

O=C(Nc1ccc(F)cc1C(=O)O)c1ccc(-c2ccccc2)cc1
inhibition (NF54; 2 µM; 48 h; gametocyte): 43.5%

COc1cnc(Nc2ccnc3cc(-c4ccc(S(=O)(=O)N5CCN(C)CC5)cc4)ccc23)cn1
EC50 (D6; drug-resistant strain, blood stage): 0.13 µM

O=C(Nc1cc(F)ccc1C(=O)O)c1ccc(-c2ccccc2)cc1
inhibition (NF54; 2 µM; 48 h; gametocyte): 13.8%

CCNC(=O)c1cn(CC)c2cc(N3CCC(C)CC3)c(F)cc2c1=O
EC50 (3D7; 72 h; blood stage): 0.477 µM

C[C@@H]1CC[C@H]2[C@@H](C)C(=O)O[C@@H]3O[C@@]4(C)CC[C@@H]1[C@]32OO4
IC50 (W2; drug-resistant strain, blood stage): 9 ng/mL (≈ 0.0319 µM)

c1cnc(Nc2ccnc3cc(-c4cn[nH]c4)ccc23)cn1
EC50 (D6; drug-resistant strain, blood stage): 0.94 µM

CCn1cc(-c2nc(C)no2)c(=O)c2cc(F)c(N3CCC(C)CC3)cc21
EC50 (3D7; blood stage): 0.00762 µM

O=C(Nc1c(F)cccc1C(=O)O)c1ccc(-c2ccccc2)cc1
inhibition (SYBR Green; NF54; 10 µM; 96 h; blood stage): 6.4%

CN1CCN(c2nccc(Nc3ccc4c(Nc5cnccn5)ccnc4c3)n2)CC1
EC50 (D6; drug-resistant strain, blood stage): 0.18 µM

CCn1cc(-c2ccnn2C)c(=O)c2cc(F)c(N3CCC(C)CC3)cc21
EC50 (3D7; 72 h; blood stage): > 10 µM
